Measured values reported in ChEMBL document CHEMBL4680236, “Design, synthesis and structure-activity relationships of novel 15-membered macrolides: Quinolone/quinoline-containing sidechains tethered to the C-6 position of azithromycin acylides” (Eur J Med Chem, 2020).
In brackets after ≈: the same amount, converted by molar mass.

Experiments:
Type in all cases: functional
[1] = tested on: Streptococcus pneumoniae; assay: Ratio of MBC to MIC against penicillin-susceptible Streptococcus pneumoniae PU09
[2] = tested on: Staphylococcus aureus; assay: Bactericidal activity against MLSB/methicillin/ciprofloxacin-resistant Staphylococcus aureus PU32 harboring ermA gene
Summary of the method: (§1)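 Bacteria were exposed to 1- to 8-fold their MIC of test sample, then transferred to fresh culture medium without antibacterial compound and incubated for the required time. Colonies were then counted. MBC is the lowest concentration giving a reduction in colony number of >3 Log₁₀.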

[3] = tested on: Streptococcus pneumoniae; assay: Bactericidal activity against Erythromycin-susceptible Streptococcus pneumoniae ATCC 49619
Summary of the method: (§2)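 Bacteria were exposed to 1- to 8-fold MIC of the sample, then transferred to fresh medium without antibacterial. After further incubation, colonies were counted. MBC was taken as the lowest concentration giving a >3 log10 reduction in colony number.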

[4] = tested on: Staphylococcus aureus; assay: Ratio of MBC to MIC against MLSB/methicillin-resistant Staphylococcus aureus 15B196
[5] = tested on: Haemophilus influenzae; assay: Bactericidal activity against azithromycin-susceptible Haemophilus influenzae ATCC 49247; summary of the method: as §2
[6] = tested on: Staphylococcus aureus; assay: Bactericidal activity against MLSB/methicillin-resistant Staphylococcus aureus 15B196; summary of the method: as §1
[7] = tested on: Streptococcus pneumoniae; assay: Bactericidal activity against penicillin-susceptible Streptococcus pneumoniae PU09 harboring mef gene; summary of the method: as §1
[8] = tested on: Staphylococcus aureus; assay: Ratio of MBC to MIC against MLSB/methicillin/ciprofloxacin-resistant Staphylococcus aureus PU32 harboring ermA gene
[9] = tested on: Streptococcus pneumoniae; assay: Ratio of MBC to MIC against MLSB-resistant Streptococcus pneumoniae 07P390 harboring ermB
[10] = tested on: Streptococcus pneumoniae; assay: Bactericidal activity against MLSB-resistant Streptococcus pneumoniae 07P390 harboring ermB gene assessed as reduction in microbial growth; summary of the method: as §1
[11] = tested on: Staphylococcus aureus; assay: Antibacterial activity against MLSB/methicillin/ciprofloxacin-resistant Staphylococcus aureus PU32 harboring ermA gene assessed as reduction in microbial growth
[12] = tested on: Haemophilus influenzae; assay: Antibacterial activity against azithromycin-susceptible Haemophilus influenzae ATCC 49247 assessed as reduction in microbial growth
[13] = tested on: Staphylococcus aureus; assay: Antibacterial activity against MLSB/methicillin-resistant Staphylococcus aureus 15B196 assessed as reduction in microbial growth
[14] = tested on: Haemophilus influenzae; assay: Ratio of MBC to MIC against azithromycin-susceptible Haemophilus influenzae ATCC 49247
[15] = tested on: Streptococcus pneumoniae; assay: Antibacterial activity against Erythromycin-susceptible Streptococcus pneumoniae ATCC 49619 assessed as reduction in microbial growth
[16] = tested on: Streptococcus pneumoniae; assay: Ratio of MBC to MIC against Erythromycin-susceptible Streptococcus pneumoniae ATCC 49619
[17] = tested on: Streptococcus pneumoniae; assay: Antibacterial activity against penicillin-susceptible Streptococcus pneumoniae PU09 harboring mef gene assessed as reduction in microbial growth
[18] = tested on: Streptococcus pneumoniae; assay: Antibacterial activity against MLSB-resistant Streptococcus pneumoniae 07P390 harboring ermB gene assessed as reduction in microbial growth
[19] = tested on: Staphylococcus aureus; assay: Antibacterial activity against MLSB/methicillin/ciprofloxacin-resistant Staphylococcus aureus PU32 harboring ermA gene assessed as reduction in microbial growth relative to ciprofloxacin
[20] = tested on: Haemophilus influenzae; assay: Antibacterial activity against azithromycin-susceptible Haemophilus influenzae ATCC 49247 assessed as reduction in microbial growth relative to ciprofloxacin
[21] = tested on: Escherichia coli; assay: Antibacterial activity against Escherichia coli JW5503-1 depletion of toIC efflux gene assessed as reduction in microbial growth
[22] = tested on: Staphylococcus aureus; assay: Antibacterial activity against MLSB/methicillin-resistant Staphylococcus aureus 15B196 assessed as reduction in microbial growth relative to ciprofloxacin
[23] = tested on: Escherichia coli; assay: Antibacterial activity against Escherichia coli JW5503-KanS depletion of toIC efflux gene assessed as reduction in microbial growth
[24] = tested on: Escherichia coli; assay: Antibacterial activity against Escherichia coli BW25113 depletion of toIC efflux gene assessed as reduction in microbial growth

SMILES	Ratio [1]	MBC [2] [µg/mL]	MBC [3] [µg/mL]	MBC [5] [µg/mL]	MBC [6] [µg/mL]	MBC [7] [µg/mL]	Ratio [8]	MBC [10] [µg/mL]	MIC [11] [µg/mL]	MIC [12] [µg/mL]	MIC [13] [µg/mL]	Ratio [14]	MIC [15] [µg/mL]	Ratio [16]	MIC [17] [µg/mL]	MIC [18] [µg/mL]	further results
CC[C@H]1OC(=O)[C@H](C)[C@@H](OC(=O)Cc2ccccn2)[C@H](C)[C@@H](O[C@@H]2O[C@H](C)C[C@H](N(C)C)[C@H]2O)[C@](C)(OC(=O)CCNCC/C=C/c2cnc3ccccc3c2)C[C@@H](C)CN(C)[C@H](C)[C@@H](O)[C@]1(C)O	1	8 (≈ 8.31 µM)	0.125 (≈ 0.13 µM)	16 (≈ 16.6 µM)	> 256	1 (≈ 1.04 µM)	4	> 32	2	8	64	2	0.125	1	1	4	Ratio [4]: >4; Ratio [9]: >8
CC[C@H]1OC(=O)[C@H](C)[C@@H](O[C@H]2C[C@@](C)(OC)[C@@H](O)[C@H](C)O2)[C@H](C)[C@@H](O[C@@H]2O[C@H](C)C[C@H](N(C)C)[C@H]2O)[C@](C)(O)C[C@@H](C)CN(C)[C@H](C)[C@@H](O)[C@]1(C)O [AZITHROMYCIN]	2	32 (≈ 42.7 µM)	0.25 (≈ 0.334 µM)	8 (≈ 10.7 µM)	> 256	16 (≈ 21.4 µM)	1	> 257	32	2	> 256	4	0.062	4	8	256	fold change (FC) [19]: 0.22; fold change (FC) [20]: 22; MIC [21]: 4 µg/mL; fold change (FC) [22]: >226; MIC [23]: 2 µg/mL; MIC [24]: > 16 µg/mL
